{"data": "Measurements from different studies", "organism": "Mycobacterium tuberculosis", "observed": "microbial growth", "note": "Protocols differ between the studies behind these lines."}
{"Compound": "Cc1cccc(NC(=O)c2sc3nc(-c4ccco4)cc(C(F)(F)F)c3c2N)c1C", "strain": "H37RV", "measurement": "IC50", "result": "> 100 µM"}
{"Compound": "Cc1ccc(-c2cc(NCCc3ccc(C(F)(F)F)cc3)n3cnnc3n2)o1", "strain": "H37RV", "measurement": "MIC", "result": "0.37 µM"}
{"Compound": "O=c1c2cc(Cl)ccc2[nH]c(=S)n1Cc1ccc(-n2cccn2)nc1", "strain": "H37RV", "measurement": "MIC90", "result": "> 100 µM"}
{"Compound": "Nc1c(C(=O)NCc2ccc(F)cc2)sc2ncccc12", "strain": "H37RV", "measurement": "IC50", "result": "> 100 µM"}
{"Compound": "CCc1ccc(CCNc2cc(-c3ccco3)nc3nncn23)cc1", "strain": "H37RV", "measurement": "MIC", "result": "0.43 µM"}
{"Compound": "CCCCCCC#Cc1cncc(-c2nnc(SCc3cc(=O)[nH]c4ccccc34)n2C)c1", "technique": "resazurin", "strain": "ERDMAN", "measurement": "IC50", "result": "> 200 µM"}
{"Compound": "O=c1c2cc(Cl)c(CO)cc2[nH]c(=S)n1Cc1cncc(-c2nnn[nH]2)c1", "strain": "H37RV", "measurement": "MIC90", "result": "59.2 µM"}
{"Compound": "Cc1nnc2nc(-c3ccccn3)cc(NCCc3ccc(Cl)cc3)n12", "strain": "H37RV", "measurement": "MIC", "result": "24 µM"}
{"Compound": "CCN(CC)C(=O)c1sc2ncccc2c1N", "strain": "H37RV", "measurement": "IC50", "result": "> 100 µM"}
{"Compound": "O=c1c2cc(Cl)cnc2[nH]c(=S)n1Cc1cccnc1", "strain": "H37RV", "measurement": "MIC90", "result": "> 100 µM"}
{"Compound": "NNC(=O)c1ccncc1", "strain": "H37RV", "measurement": "MIC50", "result": "0.56 µg/mL"}
{"Compound": "Clc1cccc(CCOc2cc(-c3ccccn3)nc3ncnn23)c1", "strain": "H37RV", "measurement": "MIC", "result": "> 100 µM"}
{"Compound": "COc1ccc(-c2cc(C(F)(F)F)c3c(N)c(C(=O)N4CC5(CCOC5)C4)sc3n2)cc1", "strain": "H37RV", "measurement": "IC50", "result": "24 µM"}
{"Compound": "N#Cc1cncc(Cn2c(=S)[nH]c3cc(CO)c(Cl)cc3c2=O)c1", "strain": "H37RV", "measurement": "MIC90", "result": "2.7 µM"}
{"Compound": "COc1ccc(-c2cc(C(F)(F)F)c3c(N)c(C(=O)Nc4ccc(C)cc4C)sc3n2)cc1", "strain": "H37RV", "measurement": "IC50", "result": "> 100 µM"}
{"Compound": "CCCCCCC#Cc1cncc(-c2nnc(SCc3ccc([N+](=O)[O-])cc3)n2CCCN)c1", "technique": "resazurin", "strain": "ERDMAN", "measurement": "IC50", "result": "20 µM"}
{"Compound": "NC(=S)c1cncc(Cn2c(=S)[nH]c3cc(CO)c(Cl)cc3c2=O)c1", "strain": "H37RV", "measurement": "MIC90", "result": "4.61 µM"}
{"Compound": "c1ccc(-c2cc(NCCC34CC5CC(CC(C5)C3)C4)n3ncnc3n2)nc1", "strain": "H37RV", "measurement": "MIC", "result": "12 µM"}
{"Compound": "O=c1c2ccncc2[nH]c(=S)n1Cc1cccnc1", "strain": "H37RV", "measurement": "MIC90", "result": "> 100 µM"}
{"Compound": "O=C(c1cc2ccc(-c3ccccc3)nc2s1)N1CCCC1", "strain": "H37RV", "time": "5 days", "measurement": "IC90", "result": "> 100 µM"}
{"Compound": "CCc1cc(=O)c2c(OCC(O)CNC(C)C)c3ccoc3c(OC)c2o1 (stereo not shown)", "technique": "resazurin", "time": "21 days", "measurement": "MIC", "result": "16 µg/mL"}
{"Compound": "NCC[C@H](O)C(=O)N[C@@H]1C[C@H](N)[C@@H](O[C@H]2O[C@H](CN)[C@@H](O)[C@H](O)[C@H]2O)[C@H](O)[C@H]1O[C@H]1O[C@H](CO)[C@@H](O)[C@H](N)[C@H]1O", "strain": "H37RV", "measurement": "MIC50", "result": "1.2 µg/mL"}
{"Compound": "CCCCCCC#Cc1cncc(-c2nnc(SCc3cc([N+](=O)[O-])cc([N+](=O)[O-])c3)n2CCO)c1", "technique": "resazurin", "strain": "ERDMAN", "measurement": "IC50", "result": "1.4 µM"}
{"Compound": "Cc1ccc(CCNc2cc(-c3nccs3)nc3nncn23)cc1", "strain": "H37RV", "measurement": "MIC", "result": "32 µM"}
{"Compound": "CCCCCCC#Cc1cncc(-c2nnc(SCc3ccc([N+](=O)[O-])o3)n2CCCN)c1", "technique": "resazurin", "strain": "ERDMAN", "measurement": "IC50", "result": "12 µM"}
{"Compound": "Nc1c(C(=O)Nc2ccccc2C(F)(F)F)sc2nc(-c3ccccc3)cc(C(F)(F)F)c12", "strain": "H37RV", "measurement": "IC50", "result": "> 100 µM"}
{"Compound": "CC(=O)c1cc(-c2ccoc2)ccc1OCCc1cccc(F)c1", "measurement": "IC50", "result": "0.26 µM"}
{"Compound": "CCc1cc(=O)c2c(OCC(O)CN3CCCCC3)c3ccoc3c(OC)c2o1 (stereo not shown)", "technique": "resazurin", "strain": "H37RV", "time": "21 days", "measurement": "MIC", "result": "64 µg/mL"}
{"Compound": "CNC(=O)c1cc(C(F)F)ccc1OCCc1cccc(F)c1", "measurement": "IC50", "result": "0.73 µM"}
{"Compound": "CO[C@H]1/C=C/O[C@@]2(C)Oc3c(C)c(O)c4c(O)c(c(/C=N/N5CCN(C)CC5)c(O)c4c3C2=O)NC(=O)/C(C)=C\\C=C\\[C@H](C)[C@H](O)[C@@H](C)[C@@H](O)[C@@H](C)[C@H](OC(C)=O)[C@@H]1C", "measurement": "MIC50", "result": "0.01 µg/mL"}
{"Compound": "CCc1cc(=O)c2c(OCC(O)CN3CCC(C)CC3)c3ccoc3c(OC)c2o1 (stereo not shown)", "technique": "resazurin", "time": "21 days", "measurement": "MIC", "result": "32 µg/mL"}
{"Compound": "Cc1ccc(-c2cc(NCCc3ccc(OC(F)(F)F)cc3)n3cnnc3n2)o1", "strain": "H37RV", "measurement": "MIC", "result": "0.46 µM"}
{"Compound": "COc1ccc(-c2cc(C(F)(F)F)c3c(N)c(C(=O)NC45CC6CC(CC(O)(C6)C4)C5)sc3n2)cc1", "strain": "H37RV", "measurement": "IC50", "result": "> 100 µM"}
{"Compound": "C[C@H](N)C(=O)OCc1cc2[nH]c(=S)n(Cc3cncnc3)c(=O)c2cc1Cl", "strain": "H37RV", "measurement": "MIC90", "result": "4.22 µM"}
{"Compound": "CCCCCCC#Cc1cncc(-c2nnc(SC[C@H]3O[C@@H](n4ccc(=O)[nH]c4=O)[C@H](O)[C@@H]3O)n2C)c1", "technique": "resazurin", "strain": "ERDMAN", "measurement": "IC50", "result": "98 µM"}
{"Compound": "CC(CNc1cc(-c2ccccn2)nc2nncn12)c1ccccc1 (stereo not shown)", "strain": "H37RV", "measurement": "MIC", "result": "35 µM"}
{"Compound": "CC(c1cccnc1)n1c(=S)[nH]c2ccc(Cl)cc2c1=O (stereo not shown)", "strain": "H37RV", "measurement": "MIC90", "result": "66.2 µM"}
